# Test results published in ChEMBL document CHEMBL4715736, “Identification of anticancer agents based on the thieno[2,3-b]pyridine and 1H-pyrazole molecular scaffolds” (2016).
# Assays:
# Type in all cases: functional
# MCF7 = assay: Growth inhibition of human MCF7 cells assessed as cell growth at 1 uM incubated for 48 hrs by sulforhodamine B assay relative to control; details: read-out: Activity
# HCT-15 = assay: Growth inhibition of human HCT-15 cells assessed as cell growth at 100 uM incubated for 48 hrs by sulforhodamine B assay relative to control; details: read-out: Activity
# HCT-116 = assay: Growth inhibition of human HCT-116 cells assessed as cell growth at 0.01 uM incubated for 48 hrs by sulforhodamine B assay relative to control; details: read-out: Activity
# MDA-MB-435 = assay: Growth inhibition of human MDA-MB-435 cells assessed as cell growth at 100 uM incubated for 48 hrs by sulforhodamine B assay relative to control; details: read-out: Activity
# BT-549 [1] = assay: Growth inhibition of human BT-549 cells assessed as cell growth at 0.1 uM incubated for 48 hrs by sulforhodamine B assay relative to control; details: read-out: Activity
# MOLT-4 [2] = assay: Growth inhibition of human MOLT-4 cells assessed as cell growth at 1 uM incubated for 48 hrs by sulforhodamine B assay relative to control; details: read-out: Activity
# IGROV-1 [3] = assay: Growth inhibition of human IGROV-1 cells assessed as cell growth at 1 uM incubated for 48 hrs by sulforhodamine B assay relative to control; details: read-out: Activity
# Hs-578T = assay: Growth inhibition of human Hs-578T cells assessed as cell growth at 100 uM incubated for 48 hrs by sulforhodamine B assay relative to control; details: read-out: Activity
# SK-MEL-28 = assay: Growth inhibition of human SK-MEL-28 cells assessed as cell growth at 0.1 uM incubated for 48 hrs by sulforhodamine B assay relative to control; details: read-out: Activity
# CAKI-1 [4] = assay: Growth inhibition of human CAKI-1 cells assessed as cell growth at 0.01 uM incubated for 48 hrs by sulforhodamine B assay relative to control; details: read-out: Activity
# Outline: (§1)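 NCI Developmental Therapeutics Program NCI60 panel. Compounds that were active in the 10 µM one-dose screen went on to dose–response testing. Growth at each concentration is expressed relative to untreated control (100%). GI50 (concentration giving 50% of maximal inhibition of proliferation) and TGI (concentration giving total growth inhibition) were derived from the curves.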
# SNB-75 = assay: Growth inhibition of human SNB-75 cells assessed as cell growth at 0.1 uM incubated for 48 hrs by sulforhodamine B assay relative to control; details: read-out: Activity
# SNB-19 [5] = assay: Growth inhibition of human SNB-19 cells assessed as cell growth at 1 uM incubated for 48 hrs by sulforhodamine B assay relative to control; details: read-out: Activity
# UACC-257 = assay: Growth inhibition of human UACC-257 cells assessed as cell growth at 1 uM incubated for 48 hrs by sulforhodamine B assay relative to control; details: read-out: Activity
# NCI-H460 [6] = assay: Growth inhibition of human NCI-H460 cells assessed as cell growth at 0.1 uM incubated for 48 hrs by sulforhodamine B assay relative to control; details: read-out: Activity
# NCI-H322M = assay: Growth inhibition of human NCI-H322M cells assessed as cell growth at 0.01 uM incubated for 48 hrs by sulforhodamine B assay relative to control; details: read-out: Activity
# M14 = assay: Growth inhibition of human M14 cells assessed as cell growth at 0.1 uM incubated for 48 hrs by sulforhodamine B assay relative to control; details: read-out: Activity
# RPMI-8226 [7] = assay: Growth inhibition of human RPMI-8226 cells incubated for 48 hrs by sulforhodamine B assay
# Outline: (§2)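 NCI DTP 60-line human tumour panel. Dose-response curves were run only for ligands active in the initial 10 µM screen. GI50 (concentration giving 50% of maximal inhibition of proliferation) and TGI (concentration giving total growth inhibition) were derived from these curves.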
# SR = assay: Growth inhibition of human SR cells assessed as cell growth at 0.1 uM incubated for 48 hrs by sulforhodamine B assay relative to control; details: read-out: Activity
# OVCAR-8 = assay: Growth inhibition of human OVCAR-8 cells incubated for 48 hrs by sulforhodamine B assay; details: for CC50: read-out: LC50 (the source's name); outline: as §2
# RXF 393 = assay: Growth inhibition of human RXF 393 cells assessed as cell growth at 0.01 uM incubated for 48 hrs by sulforhodamine B assay relative to control; details: read-out: Activity
# SF-539 = assay: Growth inhibition of human SF-539 cells incubated for 48 hrs by sulforhodamine B assay; details: for CC50: read-out: LC50 (the source's name); outline: as §2
# RPMI-8226 [8] = assay: Growth inhibition of human RPMI-8226 cells assessed as cell growth at 100 uM incubated for 48 hrs by sulforhodamine B assay relative to control; details: read-out: Activity
# IGROV-1 [9] = assay: Growth inhibition of human IGROV-1 cells assessed as cell growth at 0.1 uM incubated for 48 hrs by sulforhodamine B assay relative to control; details: read-out: Activity
# SF-295 = assay: Growth inhibition of human SF-295 cells assessed as cell growth at 0.01 uM incubated for 48 hrs by sulforhodamine B assay relative to control; details: read-out: Activity
# SN12C = assay: Growth inhibition of human SN12C cells incubated for 48 hrs by sulforhodamine B assay; details: for CC50: read-out: LC50 (the source's name); outline: as §2
# HT-29 [10] = assay: Growth inhibition of human HT-29 cells assessed as cell growth at 0.01 uM incubated for 48 hrs by sulforhodamine B assay relative to control; details: read-out: Activity
# K562 = assay: Growth inhibition of human K562 cells assessed as cell growth at 1 uM incubated for 48 hrs by sulforhodamine B assay relative to control; details: read-out: Activity
# NCI-H460 [11] = assay: Growth inhibition of human NCI-H460 cells assessed as cell growth at 100 uM incubated for 48 hrs by sulforhodamine B assay relative to control; details: read-out: Activity
# HT-29 [12] = assay: Growth inhibition of human HT-29 cells assessed as cell growth at 0.1 uM incubated for 48 hrs by sulforhodamine B assay relative to control; details: read-out: Activity
# SNB-19 [13] = assay: Growth inhibition of human SNB-19 cells assessed as cell growth at 0.1 uM incubated for 48 hrs by sulforhodamine B assay relative to control; details: read-out: Activity
# CAKI-1 [14] = assay: Growth inhibition of human CAKI-1 cells assessed as cell growth at 100 uM incubated for 48 hrs by sulforhodamine B assay relative to control; details: read-out: Activity; outline: as §1
# BT-549 [15] = assay: Growth inhibition of human BT-549 cells assessed as cell growth at 1 uM incubated for 48 hrs by sulforhodamine B assay relative to control; details: read-out: Activity
# MOLT-4 [16] = assay: Growth inhibition of human MOLT-4 cells assessed as cell growth at 0.01 uM incubated for 48 hrs by sulforhodamine B assay relative to control; details: read-out: Activity
# SK-MEL-2 = assay: Growth inhibition of human SK-MEL-2 cells assessed as cell growth at 0.01 uM incubated for 48 hrs by sulforhodamine B assay relative to control; details: read-out: Activity
# DU-145 = assay: Growth inhibition of human DU-145 cells assessed as cell growth at 0.01 uM incubated for 48 hrs by sulforhodamine B assay relative to control; details: read-out: Activity; outline: as §1
# UACC-62 = assay: Growth inhibition of human UACC-62 cells assessed as cell growth at 0.01 uM incubated for 48 hrs by sulforhodamine B assay relative to control; details: read-out: Activity
# OVCAR-5 = assay: Growth inhibition of human OVCAR-5 cells assessed as cell growth at 0.1 uM incubated for 48 hrs by sulforhodamine B assay relative to control; details: read-out: Activity
smiles,measurement,setting,value
CN1CCc2nc3sc(C(N)=O)c(N)c3c(-c3cccs3)c2C1,growth at 1 µM,MCF7,111%
same,growth at 100 µM,HCT-15,6%
same,growth at 0.01 µM,HCT-116,100%
same,growth at 100 µM,MDA-MB-435,3%
same,growth at 0.1 µM,BT-549 [1],114%
same,growth at 1 µM,MOLT-4 [2],85%
same,growth at 1 µM,IGROV-1 [3],129%
same,growth at 100 µM,Hs-578T,-13%
same,growth at 0.1 µM,SK-MEL-28,103%
same,growth at 0.01 µM,CAKI-1 [4],95%
same,growth at 0.1 µM,SNB-75,95%
same,growth at 1 µM,SNB-19 [5],104%
same,growth at 1 µM,UACC-257,111%
same,growth at 0.1 µM,NCI-H460 [6],114%
same,growth at 0.01 µM,NCI-H322M,96%
same,growth at 0.1 µM,M14,111%
same,GI50,RPMI-8226 [7],4410 nM
same,LC50,RPMI-8226 [7],> 100 µM
same,TGI,RPMI-8226 [7],> 100 µM
same,growth at 0.1 µM,SR,96%
same,GI50,OVCAR-8,2700 nM
same,TGI,OVCAR-8,> 100 µM
same,CC50,OVCAR-8,> 100 µM
same,growth at 0.01 µM,RXF 393,97%
same,GI50,SF-539,2350 nM
same,TGI,SF-539,6.79 µM
same,CC50,SF-539,> 100 µM
same,growth at 100 µM,RPMI-8226 [8],1%
same,growth at 0.1 µM,IGROV-1 [9],116%
same,growth at 0.01 µM,SF-295,93%
same,GI50,SN12C,2690 nM
same,TGI,SN12C,> 100 µM
same,CC50,SN12C,> 100 µM
same,growth at 0.01 µM,HT-29 [10],106%
same,growth at 1 µM,K562,96%
same,growth at 100 µM,NCI-H460 [11],2%
same,growth at 0.1 µM,HT-29 [12],104%
same,growth at 0.1 µM,SNB-19 [13],103%
same,growth at 100 µM,CAKI-1 [14],7%
same,growth at 1 µM,BT-549 [15],92%
same,growth at 0.01 µM,MOLT-4 [16],99%
same,growth at 0.01 µM,SK-MEL-2,107%
same,growth at 0.01 µM,DU-145,111%
same,growth at 0.01 µM,UACC-62,99%
CCc1ccccc1NC(=O)c1sc2nc3c(cc2c1N)C(=O)CCC3,growth at 1 µM,MCF7,17%
same,growth at 100 µM,HCT-15,19%
same,growth at 0.01 µM,HCT-116,99%
same,growth at 100 µM,MDA-MB-435,-48%
same,growth at 0.1 µM,BT-549 [1],101%
same,growth at 1 µM,MOLT-4 [2],66%
same,growth at 1 µM,IGROV-1 [3],62%
same,growth at 100 µM,Hs-578T,15%
same,growth at 0.1 µM,SK-MEL-28,79%
same,growth at 0.01 µM,CAKI-1 [4],89%
same,growth at 0.1 µM,SNB-75,73%
same,growth at 1 µM,SNB-19 [5],45%
same,growth at 1 µM,UACC-257,52%
same,growth at 0.1 µM,NCI-H460 [6],98%
same,growth at 0.01 µM,NCI-H322M,97%
same,growth at 0.1 µM,M14,78%
same,GI50,RPMI-8226 [7],853 nM
same,LC50,RPMI-8226 [7],> 100 µM
same,TGI,RPMI-8226 [7],≥ 100 µM
same,growth at 0.1 µM,SR,96%
same,GI50,OVCAR-8,2520 nM
same,TGI,OVCAR-8,> 100 µM
same,CC50,OVCAR-8,> 100 µM
same,growth at 0.01 µM,RXF 393,94%
same,GI50,SF-539,335 nM
same,TGI,SF-539,2.69 µM
same,CC50,SF-539,> 100 µM
same,growth at 100 µM,RPMI-8226 [8],-5%
same,growth at 0.1 µM,IGROV-1 [9],102%
same,growth at 0.01 µM,SF-295,86%
same,GI50,SN12C,676 nM
same,TGI,SN12C,> 100 µM
same,CC50,SN12C,> 100 µM
same,growth at 0.01 µM,HT-29 [10],95%
same,growth at 1 µM,K562,22%
same,growth at 100 µM,NCI-H460 [11],3%
same,growth at 0.1 µM,HT-29 [12],100%
same,growth at 0.1 µM,SNB-19 [13],88%
same,growth at 100 µM,CAKI-1 [14],35%
same,growth at 1 µM,BT-549 [15],50%
same,growth at 0.01 µM,MOLT-4 [16],102%
same,growth at 0.1 µM,OVCAR-5,83%
same,growth at 0.01 µM,SK-MEL-2,108%
same,growth at 0.01 µM,DU-145,105%
